One experiment deals with PC-12. Nature of the experiment: Upregulation of NQO1 expression in rat PC-12 cell incubated for 24 hrs by Western blot analysis. The class given is functional. In outline: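 PC12 cells treated with compound for 24 h; lysates resolved by SDS-PAGE, transferred to PVDF and probed for HO-1 and NQO1; band intensities quantified densitometrically. Mean ± SD of three independent experiments.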
A general note: In western blotting, separated proteins are transferred to a membrane and probed.

Experiment [1] deals with T1, Nuclear factor erythroid 2-related factor 2 (Homo sapiens) (UniProt Q16236).
T1 sequence (whole entry): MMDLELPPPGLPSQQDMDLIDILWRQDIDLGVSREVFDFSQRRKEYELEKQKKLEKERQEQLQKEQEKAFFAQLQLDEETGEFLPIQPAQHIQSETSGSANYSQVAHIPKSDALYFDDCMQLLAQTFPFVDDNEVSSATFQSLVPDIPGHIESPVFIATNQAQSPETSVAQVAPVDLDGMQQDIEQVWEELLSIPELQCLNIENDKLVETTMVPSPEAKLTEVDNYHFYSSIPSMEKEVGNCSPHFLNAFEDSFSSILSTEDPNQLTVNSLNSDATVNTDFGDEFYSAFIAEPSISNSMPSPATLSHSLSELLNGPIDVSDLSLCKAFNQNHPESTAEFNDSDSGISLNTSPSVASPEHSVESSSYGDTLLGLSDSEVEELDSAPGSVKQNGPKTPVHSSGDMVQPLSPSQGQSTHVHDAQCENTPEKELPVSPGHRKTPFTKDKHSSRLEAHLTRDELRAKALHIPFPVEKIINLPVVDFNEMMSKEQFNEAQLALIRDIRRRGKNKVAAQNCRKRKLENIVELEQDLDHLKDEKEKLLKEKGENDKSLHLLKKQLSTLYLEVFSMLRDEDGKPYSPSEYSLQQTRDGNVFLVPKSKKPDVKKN
Nature of the experiment: Activation of Nrf2 in human HepG2-ARE-C8 cells assessed as fold change at 12.5 uM measured after 12 hrs by luciferase reporter gene assay relative to control. It is filed as cell-based. To be noted: filed as activator. On the technique in general: Reporter assays use an easily measured gene product as a stand-in for the process of interest.

A further experiment has as its system Mus musculus. The experiment in a line: Neuroprotective activity in lesioned C57BL/6 mouse model of Parkinson's disease assessed as increase in time spent on rotarod at 50 mg/kg, po administered for 2 week before MPTP stimulation by rotarod test. The class given is functional. The following applies: time 2 weeks. In outline:
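Male 10-week-old C57BL/6 mice (20–23 g), n = 6/group. Prophylactic: oral compound (50 or 100 mg/kg in saline) 2 weeks, then MPTP-HCl 25 mg/kg i.p. in week 3. Therapeutic: MPTP-HCl 25 mg/kg i.p. 1 week, then oral 100 mg/kg 2 weeks. Saline vehicle. Pole/rotarod training last 3 days; TH immunohistochemistry on SNpc and striatum.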

Calls of active or inactive are those of the source. No cut-off for these calls is given here.

With `COc1ccccc1/C=C/C=C/C(=O)N1CCCCC1`, in the experiment with PC-12, the result was Active. Further, the fold change (FC) in experiment [1] came out at 3. Also, the Time with Mus musculus amounted to 253.7 s.

Values taken from ChEMBL document CHEMBL4765320, “Identification and optimization of piperine analogues as neuroprotective agents for the treatment of Parkinson's disease via the activation of Nrf2/keap1 pathway” (Eur J Med Chem, 2020).
